What is called inhibition is the change of the read-out against control, counted positive when it falls.

Structures are written as SMILES. The campaign covered roughly 190,000 compounds. About 1,300 (0.68%) were called active.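 Rule for the calls: active = primary screen inhibition at 20 µM above a set limit (cut at about 50% in these data); inactive = the rest.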 The entries come from a sample that favours actives as a whole.

This assay concerns diaphorase (Clostridium kluyveri). Put plainly: diaphorase inhibitors and chemical oxidizers, primary screen, counter-screen for diaphorase-coupled primary assays, biochemical, uHTS, resorufin fluorescence (AID 1217).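 Note: plate controls were DMSO with full reaction for no effect and wells lacking NADH for full effect.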 As to conditions: diaphorase resazurin-to-resorufin fluorescence, NADH, 16 min; at 20 µM; hits give high values; bacterial (C. kluyveri) enzyme, not human. In a few lines: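 controls = No-NADH positive control and DMSO neutral control | system = Clostridium kluyveri diaphorase enzyme | timing = reaction incubation of 16 min at room temperature | signal = resorufin fluorescence 544/590 nm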
On the technique in general: Counterscreens check selectivity or assay interference.
Consider `O=C(N1CCCCC1)N1CCN(C(=O)N2CCCCC2)CC1`, for which the inhibition was -5.4% (inactive).
With `CN(c1ccc(C(=O)NCc2ccccn2)cc1)S(C)(=O)=O` the figure was 5.3% (inactive); with `Cc1[nH]n(-c2ccccc2)c(=O)c1/C=N/NC(=O)c1ccoc1C`, 50.1% (active); with `O=C(O)c1cccc(S(=O)(=O)Nc2ccc(O)cc2Sc2nc3ccccc3s2)c1`, 7.5% (inactive).
For `CCc1cccc(NC(=O)CCNS(=O)(=O)c2cccc3nonc23)c1`, the inhibition was 6.4% (inactive).
With `CCN1CCN(C(c2cccnc2)c2cc(Cl)c3cccnc3c2O)CC1` (stereo not drawn), the inhibition is 54.7% (active).
For `Cc1coc2c(O)cc3c(c12)OC1(N2CCCCC2)C(=O)NCCCC31` (stereo not drawn), the inhibition is 56.1% (active).
`COc1ccc(NC(=O)Nc2ccc3nsnc3c2)cc1`: the inhibition was 15.1% (inactive).
Regarding `COc1cc2c(cc1OC)C(=O)NCC(C)(C)O2`, the inhibition was -1.5% (inactive).
Consider `O=C(COC(=O)c1ccccc1SCC(=O)NC1CCCCC1)NC1CCCCC1`, for which the inhibition was 3.2% (inactive).
Regarding `CCOc1ccccc1Nc1ccc(C(=O)O)cc1[N+](=O)[O-]`, the inhibition is 9.2% (inactive).
As for `Brc1cc(/C=N/n2cnnc2)oc1Br`, the inhibition is -5.6% (inactive).
`CCOc1cccc(C(=O)Nc2cccnc2)c1`: the inhibition is -6.7% (inactive).
With `NC(=O)c1sc2nc3c(c(-c4ccccc4)c2c1N)CCC3` the figure was 36.8% (inactive); with `COC(=O)c1ccc(C(=O)OC)c(NC(=S)N2CCN(c3ccc(F)cc3)CC2)c1`, 11.5% (inactive).
As to `Cc1csc(NC(=O)NC2(C(F)(F)F)Oc3ccccc3O2)n1`, the inhibition was 38.6% (inactive).
Consider `O=C(CSc1n[nH]c(-c2cccnc2)n1)Nc1ccnc2ccccc12`, for which the inhibition is 54% (active).
Consider `O=c1[nH]c(=S)[nH]c2[nH]c(=S)[nH]c12`, for which the inhibition is 87.4% (active).
To `CC(=O)c1ccc(N2CCN(CC(=O)Nc3ccccc3N3CCOCC3)CC2)cc1` belongs 4% (inactive); to `Cc1cc(C(=O)N/N=C/c2ccc(N3CCOCC3)cc2)c(C)o1`, -7.7% (inactive); to `CC1CCC2(CC1)NC(=O)N(Cc1nnc(-c3cccs3)o1)C2=O` (stereo not drawn), 8.2% (inactive).
In the case of `O=C(OCc1cc(Cl)ccc1OC(F)F)c1cccnc1`, the inhibition is 10.6% (inactive).
As to `COc1ccc(NS(=O)(=O)c2cc(NC(=O)CC(=O)c3ccc([N+](=O)[O-])cc3)ccc2C)cc1`, the inhibition is -19.9% (inactive).
Regarding `CCc1ccc(NC2Nc3cc(C)nn3S2)cc1` (stereo not drawn), the inhibition is 8.9% (inactive).
Consider `Cc1nn(C)c(Oc2ccccc2)c1[N+](=O)[O-]`, for which the inhibition was 13.6% (inactive).
To `O=C1CCCC2=C1C(c1cccs1)CC(=O)N2c1ccc(F)cc1` (stereo not drawn) belongs 6.3% (inactive); to `c1cnn(-c2cc(N3CCOCC3)ncn2)c1`, 15.6% (inactive); to `CC(C)c1ccc(Nc2nnc(SCC(=O)c3nnc(-c4ccccc4)o3)s2)cc1`, 18.8% (inactive).
With `O=C(COc1ccc(Cl)cc1)NCc1nnc(SCC(=O)NCC2CCCO2)o1` (stereo not drawn) the figure was 3.2% (inactive).
`O=C(CSc1nnc(-c2cccnc2)n1Cc1ccco1)c1ccc(Cl)c(Cl)c1`: the inhibition was 4% (inactive).
Regarding `S=c1[nH]nc(-c2cccs2)n1/N=C/c1cccs1`, the inhibition was 51.3% (active).
In the case of `C=CCN1C(=O)C(O)(CC(=O)c2ccc(Cl)cc2)c2ccccc21` (stereo not drawn), the inhibition was 20% (inactive).
With `O=C(COC(=O)/C=C/c1ccc(S(=O)(=O)N2CCCCCC2)cc1)NCc1ccccc1Cl`, the inhibition was 7.9% (inactive).
To `COc1ccc(C=Nc2cccc3ncccc23)cc1` belongs 39.7% (inactive).
With `COc1ccccc1C1=Nc2cccc3cccc(c23)N1` the figure was 63.5% (active).
To `CCc1cc(C(N)=O)c(NC(=O)c2ccc(OC)cc2)s1` belongs 21.1% (inactive); to `COC(=O)C1CCN(C(=O)c2cc(=O)[nH]c3ccccc23)CC1`, 6.4% (inactive).
For the molecule `O=c1[nH]n2c(=O)c3c([nH]c2c1N=Nc1ccccc1)CCC3`, the inhibition is 20.3% (inactive).
As to `CCOc1ccc(-c2n[nH]c(=S)n2/N=C/c2cc3c(cc2[N+](=O)[O-])OCO3)cc1`, the inhibition is 41.6% (inactive).
With `CN1CCN(/N=C/c2ccc(-c3ccc([N+](=O)[O-])cc3)o2)CC1` the figure was -3.7% (inactive).
As to `O=[N+]([O-])c1c(NCCO)cc(Sc2nc3ccccc3s2)c2nonc12`, the inhibition is 58% (active).
As to `CN1C(=O)C(CC(=O)Nc2ccccc2)S/C1=N/c1nccs1` (stereo not drawn), the inhibition was -11.3% (inactive).
On to `CC1CC1C(=O)OCC(=O)c1c(N)n(C)c(=O)n(C)c1=O` (stereo not drawn), for which the inhibition was -19.7% (inactive).
On to `COc1ccc(C(=O)NC(=S)NNC(=O)c2c(-c3ccccc3)noc2C)cc1`, for which the inhibition is 38.4% (inactive).
With `CCCCCC(=O)NC(=S)NNC(=O)c1ccc([N+](=O)[O-])cc1` the figure was 54.7% (active); with `CCNc1ccc(C(=O)OCC(=O)N2c3ccccc3NC(=O)C2(C)C)cc1[N+](=O)[O-]`, 19.8% (inactive); with `O=C(CO/N=C/c1ccc(OC(F)F)cc1)NCc1ccc(F)cc1`, 9.6% (inactive).
On to `Cc1cc(-c2csc(N)n2)c(C)n1-c1ccccc1`, for which the inhibition is 19.9% (inactive).
`CCOc1ccc(CN2CCCN(C)CC2)cc1`: the inhibition was 76.8% (active).
With `OC(C#CCN1CCOCC1)(c1ccccc1)C1CCCCC1` (stereo not drawn) the figure was -10.7% (inactive); with `O=C(Cc1ccccc1)NCC1OCCc2ccccc21` (stereo not drawn), 24.1% (inactive); with `O=C(C1CCN(S(=O)(=O)c2ccc(Br)s2)CC1)N1CCN(C2CCCCC2)CC1`, 18.2% (inactive).
In the case of `OC(COCc1ccco1)CN1CCN(c2ccccc2)CC1` (stereo not drawn), the inhibition is 3.1% (inactive).
For the molecule `COC(=O)c1ccc(OCC(=O)NC(C)(C)C)cc1`, the inhibition is -15.5% (inactive).
To `COc1ccc(Nc2nc(N)nc(CSC(=S)N3CCC(C)CC3)n2)cc1` belongs 28.1% (inactive); to `COc1ccc(-c2cc(C3CCN(c4ncccc4[N+](=O)[O-])CC3)[nH]n2)cc1`, 52.2% (active); to `Cc1nn(C)cc1C(=O)Nc1ccccc1Br`, 13.9% (inactive).
To `Cc1cc(=O)[nH]c(=S)[nH]1` belongs 5.9% (inactive).

The values are drawn from PubChem BioAssay AID1217 (Sanford-Burnham Center for Chemical Genomics, 2008).
